Assay results published in the array DNA melting data of Ke et al. (doi:10.1101/2024.01.08.574731).

Columns and labels:
[1] = folding enthalpy; higher = less favourable; fluorescence melt of hairpins on a sequencing array, two-state fit; settings: sodium 0.088 M
Method in brief: (§1)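 Folding enthalpy and melting temperature come from bootstrapped two-state fits to Cy3 fluorescence of library hairpins carrying annealed Cy3 and quencher oligos on a sequenced MiSeq flow cell. Imaging was done in 50 mM Na-HEPES pH 8.0, 25 mM NaCl, stepping by 2.5 °C up to 60 °C, and signals were normalised to pre-quench Cy3 and to control constructs. Results of four replicates were combined by inverse variance, and fitted temperatures were raised by 9.35 °C to match UV melts.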

[2] = melting temperature; fluorescence melt of hairpins on a sequencing array, two-state fit, raised by 9.35 °C to match UV melts; settings: sodium 0.088 M
Method in brief: as §1

Row | Sequence | folding enthalpy [1] | Tm [2]
1 | GATCTGTCGGCAGATC ((((((....)))))) | -45.6 kcal/mol | 51.1 °C
2 | GATCTGTCGTCAGATC ((((((....)))))) | -37.6 kcal/mol | 50.5 °C
3 | GATCTGTCTCAGATC ((((((...)))))) | -28.1 kcal/mol | 49.3 °C
4 | GATCTGTCTCCAGATC ((((((....)))))) | -45.9 kcal/mol | 48.4 °C
5 | GATCTGTGACCAGATC ((((((....)))))) | -36.5 kcal/mol | 47.8 °C
6 | GATCTGTGATCAGATC ((((((....)))))) | -34 kcal/mol | 49.2 °C
7 | GATCTGTGCCAGATC ((((((...)))))) | -38 kcal/mol | 51.1 °C
8 | GATCTGTGCGCAGATC ((((((....)))))) | -47.1 kcal/mol | 57 °C
9 | GATCTGTGGACAGATC ((((((....)))))) | -45.1 kcal/mol | 53.2 °C
10 | GATCTGTGTTCAGATC ((((((....)))))) | -34.2 kcal/mol | 51.7 °C
11 | GATCTGTTAGCAGATC ((((((....)))))) | -42.9 kcal/mol | 52.3 °C
12 | GATCTGTTCCCAGATC ((((((....)))))) | -33.7 kcal/mol | 48.6 °C
13 | GATCTGTTTACAGATC ((((((....)))))) | -44.4 kcal/mol | 58.6 °C
14 | GATCTTAAAAAAGATC ((((((....)))))) | -20.3 kcal/mol | 33.7 °C
15 | GATCTTAAAGAAGATC ((((((....)))))) | -16.8 kcal/mol | 34.8 °C
16 | GATCTTAACAAAGATC ((((((....)))))) | -33 kcal/mol | 42.5 °C
17 | GATCTTACATAAGATC ((((((....)))))) | -35.9 kcal/mol | 43.1 °C
18 | GATCTTACCTAAGATC ((((((....)))))) | -40.2 kcal/mol | 45 °C
19 | GATCTTACGAAGATC ((((((...)))))) | -34.6 kcal/mol | 42.9 °C
20 | GATCTTACGCAAGATC ((((((....)))))) | -31.1 kcal/mol | 42.9 °C
21 | GATCTTACTCAAGATC ((((((....)))))) | -33.5 kcal/mol | 42.3 °C
22 | GATCTTACTTAAGATC ((((((....)))))) | -35.6 kcal/mol | 44.1 °C
23 | GATCTTAGTTAAGATC ((((((....)))))) | -34.9 kcal/mol | 44.1 °C
24 | GATCTTATACAAGATC ((((((....)))))) | -33.8 kcal/mol | 42.6 °C

Row | Sequence | folding enthalpy [1] | Tm [2]
25 | GATCTTATCAAAGATC ((((((....)))))) | -33.1 kcal/mol | 44.2 °C
26 | GATCTTATCTAAGATC ((((((....)))))) | -41.9 kcal/mol | 45.2 °C
27 | GATCTTATGAAGATC ((((((...)))))) | -28.1 kcal/mol | 42.4 °C
28 | GATCTTCAAGAAGATC ((((((....)))))) | -33.5 kcal/mol | 46 °C
29 | GATCTTCACAAGATC ((((((...)))))) | -28.7 kcal/mol | 45.8 °C
30 | GATCTTCCACAAGATC ((((((....)))))) | -35.2 kcal/mol | 41.5 °C
31 | GATCTTCCATAAGATC ((((((....)))))) | -33.9 kcal/mol | 43.4 °C
32 | GATCTTCGAAAGATC ((((((...)))))) | -21.4 kcal/mol | 39.9 °C
33 | GATCTTCGGAAGATC ((((((...)))))) | -33.3 kcal/mol | 41.9 °C
34 | GATCTTCTCAAGATC ((((((...)))))) | -33.3 kcal/mol | 46.7 °C
35 | GATCTTCTCTAAGATC ((((((....)))))) | -35 kcal/mol | 42.8 °C
36 | GATCTTGAGGAAGATC ((((((....)))))) | -24.9 kcal/mol | 36.8 °C
37 | GATCTTGAGTAAGATC ((((((....)))))) | -25.4 kcal/mol | 40.4 °C
38 | GATCTTGATTAAGATC ((((((....)))))) | -26.6 kcal/mol | 41.8 °C
39 | GATCTTGCACAAGATC ((((((....)))))) | -33.4 kcal/mol | 50.8 °C
40 | GATCTTGCCAAAGATC ((((((....)))))) | -39 kcal/mol | 55 °C
41 | GATCTTGCCTAAGATC ((((((....)))))) | -39.2 kcal/mol | 48.2 °C
42 | GATCTTGCGGAAGATC ((((((....)))))) | -36 kcal/mol | 42.7 °C
43 | GATCTTGCTTAAGATC ((((((....)))))) | -38 kcal/mol | 44 °C
44 | GATCTTGGAGAAGATC ((((((....)))))) | -29.8 kcal/mol | 43.9 °C
45 | GATCTTGGCGAAGATC ((((((....)))))) | -30.8 kcal/mol | 47 °C
46 | GATCTTGGGAAGATC ((((((...)))))) | -22.8 kcal/mol | 39.7 °C
47 | GATCTTGGGCAAGATC ((((((....)))))) | -37.4 kcal/mol | 46.7 °C
48 | GATCTTGGTAAAGATC ((((((....)))))) | -41.3 kcal/mol | 53.5 °C

Row | Sequence | folding enthalpy [1] | Tm [2]
49 | GATCTTGTGCAAGATC ((((((....)))))) | -47 kcal/mol | 46.4 °C
50 | GATCTTGTTAAAGATC ((((((....)))))) | -37.3 kcal/mol | 53.7 °C
51 | GATCTTGTTAAGATC ((((((...)))))) | -30.1 kcal/mol | 45.8 °C
52 | GATCTTTAAGAAGATC ((((((....)))))) | -34.9 kcal/mol | 41.5 °C
53 | GATCTTTATGAAGATC ((((((....)))))) | -36.5 kcal/mol | 44.9 °C
54 | GATCTTTCAGAAGATC ((((((....)))))) | -34.1 kcal/mol | 44.3 °C
55 | GATCTTTCGAAAGATC ((((((....)))))) | -40.8 kcal/mol | 49.3 °C
56 | GATCTTTGGAAAGATC ((((((....)))))) | -31.5 kcal/mol | 42.7 °C
57 | GATCTTTGTCAAGATC ((((((....)))))) | -33 kcal/mol | 39.9 °C
58 | GATCTTTTGGAAGATC ((((((....)))))) | -34.1 kcal/mol | 44.3 °C
59 | GATGAACCGAAAGGTATC (((..(((....)))))) | -12.9 kcal/mol | 28.8 °C
60 | GATGAAGGAAACTTCATC (((((((....))))))) | -40.9 kcal/mol | 53.5 °C
61 | GATGAAGGAAACTTCGTC ((.((((....)))).)) | -27 kcal/mol | 42.4 °C
62 | GATGACGAAAGTCCATC ((((((....))).))) | -17.2 kcal/mol | 41.5 °C
63 | GATGACGAAAGTCGCATC ((((((....)))..))) | -11.1 kcal/mol | 30.8 °C
64 | GATGAGACGAAAGTCATC (((..(((....)))))) | -13.4 kcal/mol | 35.9 °C
65 | GATGAGCGAAAGCTAATC (((.(((....))).))) | -24.9 kcal/mol | 46.6 °C
66 | GATGAGGGAAACCCCATC ((((.((....)).)))) | -31.4 kcal/mol | 41.2 °C
67 | GATGAGGGAAACTTCATC (((((.(....).))))) | -25 kcal/mol | 37.1 °C
68 | GATGATGGAAACATCACC (.(((((....))))).) | -16.3 kcal/mol | 37.3 °C
69 | GATGCACCGAAAGGTATC (((..(((....)))))) | -9.42 kcal/mol | 29 °C
70 | GATGCAGGAAACCGCATC (((((.(....).))))) | -33.5 kcal/mol | 49.9 °C
71 | GATGCAGGAAACTGCACC (.(((((....))))).) | -12.7 kcal/mol | 40.5 °C
72 | GATGCCCGAAAGGGAATC (((.(((....))).))) | -37.9 kcal/mol | 53.9 °C

Row | Sequence | folding enthalpy [1] | Tm [2]
73 | GATGCCCGAAAGGGATC (((.(((....)))))) | -17.4 kcal/mol | 45 °C
74 | GATGCCGAAAGGCGAATC ((((((....)))..))) | -9.65 kcal/mol | 36.9 °C
75 | GATGCCGAAAGGCGTATC ((((((....)))..))) | -11.5 kcal/mol | 36.4 °C
76 | GATGCCGGAAACGACATC ((((.((....)).)))) | -38.3 kcal/mol | 48.2 °C
77 | GATGCCGGAAACGGTATC (((.(((....))).))) | -42.9 kcal/mol | 53.9 °C
78 | GATGCGACGAAAGTCATC (((..(((....)))))) | -13 kcal/mol | 27.8 °C
79 | GATGCGCGAAAGCGATC (((.(((....)))))) | -12 kcal/mol | 41.3 °C
80 | GATGCGGGAAACCGTATC (((.(((....))).))) | -34.4 kcal/mol | 50.3 °C
81 | GATGCTGGAAACGGCATC (((((.(....).))))) | -44.1 kcal/mol | 54.3 °C
82 | GATGGACGAAAGTCAATC (((.(((....))).))) | -26.3 kcal/mol | 48.1 °C
83 | GATGGAGGAAACTCCGTC ((.((((....)))).)) | -31.9 kcal/mol | 48.9 °C
84 | GATGGAGGAAACTTCATC ((((.((....)).)))) | -37.5 kcal/mol | 39.6 °C
85 | GATGGCGAAAGCCAATC ((((((....))).))) | -14.1 kcal/mol | 50.7 °C
86 | GATGGCGAAAGCCGAATC ((((((....)))..))) | -8.36 kcal/mol | 34.4 °C
87 | GATGGCGAAAGCCTAATC ((((((....)))..))) | -9.84 kcal/mol | 32 °C
88 | GATGGCGGAAACGCTATC (((.(((....))).))) | -27.2 kcal/mol | 52 °C
89 | GATGGGGCGAAAGCCATC (((..(((....)))))) | -12 kcal/mol | 38.1 °C
90 | GATGGGGGAAACCTCGTC ((.(.((....)).).)) | -20 kcal/mol | 33.2 °C
91 | GATGGTGCGAAAGCAATC (((..(((....)))))) | -8.86 kcal/mol | 28.7 °C
92 | GATGGTGGAAACACCGTC ((.((((....)))).)) | -23.7 kcal/mol | 53.6 °C
93 | GATGGTGGAAACACTATC (((.(((....))).))) | -31 kcal/mol | 43.1 °C
94 | GATGGTGGAAACGCTATC (((.(.(....).).))) | -16.2 kcal/mol | 31.3 °C
